Assay results pooled from the literature.
Compare with care: the assays were run in different laboratories.
Cell line: K562
Read-out: cell growth or viability

c1ccc(-c2cc(CNc3cccc4cccnc34)on2)cc1  IC50 (MTS; 72 h): > 100 µM
COc1cccc2c1C(=O)c1c(O)c3c(c(O)c1C2=O)C[C@@](O)(C(=O)CO)C[C@@H]3O[C@H]1C[C@H](N)[C@H](O)[C@H](C)O1  IC50 (96 h): 0.13 µM
O=c1cc(OCc2cc(-c3ccc(Cl)cc3Cl)no2)c2ccccc2o1  IC50 (MTS; 72 h): > 100 µM
COc1ccc(Nc2ncnc3c2ncn3Cc2ccc(C(=O)Nc3ccccc3N)cc2)cc1  IC50 (MTT; 72 h): > 50 µM
FC(F)(F)c1ccc(-c2cc(CNc3cccc4cccnc34)on2)cc1  IC50 (MTS; 72 h): > 100 µM
O=C(NO)c1ccc(Cn2cnc3c(Nc4ccc(Br)cc4F)ncnc32)cc1  IC50 (MTT; 72 h): 5.18 µM
CC(C)[C@@H]1NC(=O)[C@H](Cc2c[nH]cn2)NC1=O  IC50 (MTT): > 15 µM
CN1CCC(NC2CCc3[nH]c4c(C(N)=O)ccc(-c5ccccc5Cl)c4c3C2)CC1 (stereo not shown)  IC50: 0.0214 µM
O=C(NO)c1ccc(Cn2cnc3c(Nc4cccc([N+](=O)[O-])c4)ncnc32)cc1  IC50 (MTT; 72 h): 10.4 µM
CC(C)[C@@H]1NC(=O)/C(=C/c2cnc[nH]2)NC1=O  IC50 (MTT): > 15 µM
